Assay outcomes deposited in PubChem by several laboratories.
NadD block: NadD (S. aureus) enzyme inhibition. purified NadD enzyme, colorimetric absorbance read-out. inhibition, % at 20 µM. actives 0.78% (n = 360,000); in the data active = inhibition above about 26%
VIM-2 inhibitor: inhibitors of Pseudomonas aeruginosa VIM-2 metallo-beta-lactamase. purified VIM-2, nitrocefin hydrolysis, epi-absorbance fluorescence. inhibition, % at 5.6 µM. actives 0.89% (n = 290,000);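 active = inhibition above the mean of all tested compounds plus 3 SD, cutoff set per screening run, cut at about 7.5% in these data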;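 note: red hydrolysis product quenches plate fluorescence so inhibitors raise well fluorescence; 0% = enzyme with DMSO and 100% = DMSO without enzyme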
core dimer inh: blocks dimerization of HCV core protein | inhibition, % at 5 µM | actives 0.33% (n = 300,000) | TR-FRET GST/Flag-core106 dimerization, 1536-well | AID 1899;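 active = inhibition above the mean of all tested compounds plus 3 SD, set per screening campaign, cut at about 45% in these data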
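assay system = GST-tagged and Flag-tagged HCV core protein residues 1-106 | controls = unlabelled core106 and no-GST-core106 wells | incubation = compound-protein-antibody incubation 4 h at 22.5 °C | probe or stimulus = Eu donor and XL665 acceptor anti-tag antibodies | read-out = % inhibition based on acceptor/donor emission ratio | signal = TR-FRET 671 and 617 nm emission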
IMP-1 inhibitor: inhibitors of Pseudomonas aeruginosa IMP-1 metallo-beta-lactamase. purified IMP-1, nitrocefin hydrolysis, epi-absorbance fluorescence. inhibition, % at 5.6 µM. actives 0.45% (n = 290,000);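 active = inhibition above the mean plus 3 SD of all compounds in the same screening run, cut at about 4.5% in these data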;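 note: 0% = IMP-1 with DMSO and 100% = DMSO wells lacking enzyme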
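Test system: recombinant IMP-1 enzyme, purified / Medium: HEPES buffer pH 7.1 with ZnSO4 and Brij 35 / Doses: single dose, 5.6 µM / Times: 25 °C, 15 min preincubation, 25 min reaction / Detection: Epi-absorbance via hydrolysed-nitrocefin quenching of white-plate fluorescence, 480/530 nm, EDTA stop / Evaluation: percent inhibition from optical density relative to buffer-blank wells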
NadD inh conf: confirmation of Staphylococcus aureus NadD inhibitors; shares compounds with NadD block; purified S. aureus NadD, colorimetric enzyme assay; inhibition, % at 20 µM; actives 13% (n = 2,000); in the data active = inhibition mostly above about 42%, no sharp cut-off; inactive = mostly below about 42%
An asterisk follows results filed as active; x = no result shown; ! = not confirmed by another sample. Hits are enriched below; roughly 1.9% of the tested compounds scored in any of these assays.

SMILES	NadD block	VIM-2 inhibitor	core dimer inh	IMP-1 inhibitor	NadD inh conf
COc1cccc(C(=O)NN/C(C)=C/C(=O)C(F)(F)C(F)(F)C(F)(F)F)c1	-2	-3	-10	-4	x
O=c1[nH]c(NNC(=S)NCc2ccccc2)nc2c1C1(CCCCC1)Cc1ccccc1-2	37*	-5	13	-5	53*
Cc1cccn2c(=O)c3cc(S(=O)(=O)c4ccc(Br)cc4)c(=N)n(C4CCCCC4)c3nc12	27*	-2	3	-3	22
CCn1c2ccccc2c2cc(NC(=O)COC(=O)c3cc(Cl)c(N)cc3OC)ccc21	36*	0	10	-1	26
Cc1cc(O)c2c(c1)C(=O)c1cccc(O)c1C2=O	x	-2	x	0	x
CN(C(=O)COc1ncnc2ccccc12)C1CCCCC1	-2	x	x	x	x
CC(=O)Nc1ccc2c(c1)nc(CCN1CCN(c3ccccn3)CC1)n2C	0	-4	x	-4	x
O=C1OC(c2cccs2)=N/C1=C\c1ccc(-c2ccccc2Cl)o1	39*	-1	x	2	4
CCOC(=O)N1CCN(CCC(=O)Nc2cccc(Cl)c2C)CC1	-8	-1	-6	-2	x
O=C(CN1C(=O)NC2(CCCCC2)C1=O)Nc1cc(C(F)(F)F)ccc1N1CCCC1	-1	x	x	x	x
COc1ccc(Cn2c(SCc3ccc(C)cc3)nc3cc(OC)c(OC)cc3c2=N)cc1Cl	51*	1	-1	-3	9
CCOc1ncccc1C(=O)OC(C)C(=O)NC(=O)NC1CCCCC1 (stereo not drawn)	-4	-2	0	-4	x
CCCNc1c(F)c(F)c2c(C)c3ccccc3nc2c1F	39*	-6	24	0	17
O=C(NCCO)c1cccc(-c2cnc3c(Nc4cccc(OC(F)(F)C(F)F)c4)nccn23)c1	-4	x	x	x	x
COC(=O)c1ccc(N2C(c3cc(OC)cc(OC)c3)=Cc3ccc(-c4cccnc4)cc3C2CC(=O)C2CC2)cc1 (stereo not drawn)	32*	x	x	x	22
c1ccc(-c2nc(SCc3nc4ccccc4[nH]3)c3oc4ccccc4c3n2)cc1	31*	x	x	x	41
Cc1c(C(C)C[C@H](C)O)oc(=O)c2c1Oc1c(C)c(C(C)C[C@H](C)O)oc(=O)c1C2 (stereo partly drawn)	0	x	x	x	x
CCc1cccc(C)c1NC(=O)CCCSc1nc2ccccc2s1	-1	-2	0	0	x
Cc1ccsc1/C=C/C1=Cc2c(sc(NC(=O)CSc3n[nH]c(N)n3)c2C#N)C(C)(C)C1	64*	-2	77*	0	42
Cc1ccc(NC(=O)COC(=O)[C@@H]2CC(O)CN2S(=O)(=O)c2ccc3c(c2)OCCO3)cc1 (stereo partly drawn)	-6	x	x	x	x
Cc1ccc(S(=O)(=O)Nc2ccc(Nc3nccn4c(-c5cccc(OC(F)(F)F)c5)cnc34)cc2)cc1	33*	x	x	x	53*
Cc1cc(=O)oc2c(C)c(OC(C)C(=O)NCCN3CCOCC3)ccc12 (stereo not drawn)	-4	2	2	-3	x
CC1CC(C)(C)CC2(C1)NC(=O)N(CC(=O)Nc1cc(C(F)(F)F)ccc1N1CCCCC1)C2=O (stereo not drawn)	42*	x	x	x	0
Cc1ccc(Nc2cc(C)nc(-c3ccccc3O)n2)cc1	-3	-8	10	-6	x
Cc1cccc(CCNS(=O)(=O)c2ccc3c(c2)CCN3C(=O)CCC(=O)O)c1	2	-2	-10	-3	x
SMILES	NadD block	VIM-2 inhibitor	core dimer inh	IMP-1 inhibitor	NadD inh conf
CC12CCC(C(N)C1=O)C2(C)C (stereo not drawn)	0	x	x	x	x
CCCCC(CC)C(=O)Nc1cc(C(=O)NCc2ccc(C)cc2)ccc1N1CCC2(CC1)CC(c1ccccc1)=NO2 (stereo not drawn)	33*	-3	28	-4	2
O=C1NC[C@H](Cc2ccccc2)N(C[C@H]2CCCN2C[C@H](Cc2ccc(O)cc2)N2C[C@H](Cc3ccc(O)cc3)N(CC3CCCCCC3)C(=O)C2=O)C1=O	33*	x	x	x	34
Cc1c(C(=O)N2CC3(CC(c4cccc(NC(=O)CC(c5ccccc5)c5ccccc5)c4)=NO3)C[C@@H]2C(N)=O)cc([N+](=O)[O-])cc1[N+](=O)[O-] (stereo partly drawn)	30*	x	30	x	48*
CCOC(=O)c1cc2c(=O)n3ccccc3nc2n(Cc2ccco2)c1=NC(=O)c1ccc(OC)cc1	32*	-1	28	-2	7
Cc1cccc(S(=O)(=O)NC(=O)C2(C)CCN2C(=O)Cc2ccccc2)c1 (stereo not drawn)	-1	x	x	x	x
Cc1ccc(C)c(S(=O)(=O)N2CCN(C(=O)/C=C/c3ccco3)CC2)c1	35*	x	x	x	24
C/C=C\C=C/C(=O)Nc1cccc(C2=NOC3(C2)C[C@H](C(N)=O)N(C(=O)CC)C3)c1 (stereo partly drawn)	-8	x	41	x	x
Cc1ccc2nc(/C(C#N)=C\c3ccc([N+](=O)[O-])o3)[nH]c2c1	8	-2	-34	-4	x
Oc1c(Br)cc(Br)cc1C=Nc1ccc2[nH]ncc2c1	30*	-1	-6	4	10
C[c-]1[c-](C)[c-](C)[c-](C)[c-]1C.[Fe].c1cc2nccc(N3CCCC3)[c-]2c1 (stereo not drawn)	75*	x	-39	x	32*!
CC(Sc1nnc(-c2ccncc2)n1C)C(=O)Nc1ccc(N2CCOCC2)cc1 (stereo not drawn)	0	x	x	x	x
COc1cccc(-c2nc(N3CCN(c4ccccc4)CC3)c3ccccc3n2)c1O	31*	-5	1	-2	8
C#CCn1c(=NC(=O)c2ccccc2[N+](=O)[O-])sc2cc(S(C)(=O)=O)ccc21	1	0	5	-2	x
CCN(CC)S(=O)(=O)c1ccc(C(=O)NNc2nc(-c3ccccc3)c3cc(Br)ccc3n2)cc1	35*	-5	25	-4	20
COc1ccc(-c2nc(N3CCN(C)CC3)sc2-c2ccc(OC)cc2)cc1	-19	-2	-12	-2	x
COC(=O)CC/C(=N/Nc1ccc(Cl)c(Cl)c1)C(=O)OC	-11	-2	0	-3	x
Cc1ccc(CN2C(=O)C(Cc3ccccc3)Nc3ncnc(N4CCN(c5ccccc5)CC4)c32)cc1 (stereo not drawn)	28*	x	24	x	10
CC(=O)Nc1ccc(C(=O)/C=C/c2ccco2)cc1	7	1	4	3	x
Cc1cc(-c2nnc(SCC(=O)Nc3nc(-c4ccc(Cl)cc4)cs3)o2)no1	27*	-2	15	-2	2
CC1CC(C)CN(C(=O)COC(=O)COc2ccccc2C#N)C1 (stereo not drawn)	3	x	x	x	x
C=C(C)CN(CC)c1nc(N)c2c(N)nc3c(c2c1C#N)CC(=O)N3C12CC3CC(CC(C3)C1)C2	35*	-4	42	-6	15
COc1ccc(/C=C2\SC(=S)N(CC(=O)NC3CCS(=O)(=O)C3)C2=O)cc1 (stereo not drawn)	9	0	12	-3	x
Cc1ccc(-c2cc(-c3ccccc3)c3c(N)c(S(C)(=O)=O)sc3n2)cc1	26	0	10	0	x
Cc1ccc(S(=O)(=O)N2[C@@H](c3ccccc3F)C(C(=O)O)=CC[C@H]2c2ccc3c(c2)OCO3)cc1	2	x	0	x	x
CCOc1cc(/C=C(/C#N)c2nc3ccccc3[nH]2)ccc1Oc1ccc([N+](=O)[O-])cn1	54*	-5	3	-3	9
COc1ccc(Br)cc1CNC(=O)CN1C(=O)C(c2ccccc2)Oc2cccnc21 (stereo not drawn)	59*	-2	8	-6	52*
